Legend:
SK-MEL-28 = assay: Cytotoxicity against human SK-MEL-28 cells after 72 hrs by MTS assay; type: functional, cell-based; settings: SK-MEL-28, 72 h
Method in brief: (§1)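 MTS viability assay on HNSCC (JMAR, MDA-1986), melanoma (B16F10, SKMEL-28) and normal fetal fibroblast (MRC-5) cells. Pure compounds tested at ten concentrations from 50 nM to 20 μM. IC50 values derived from the concentration series.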

[1] = Cytotoxicity against human MDA1986 cells after 72 hrs by MTS assay; type: functional, cell-based; settings: MDA1986, 72 h; method in brief: as §1
[2] = Cytotoxicity against human JMAR cells after 72 hrs by MTS assay; type: functional, cell-based; method in brief: as §1
B16-F10 = assay: Cytotoxicity against mouse B16F10 cells after 72 hrs by MTS assay; type: functional, cell-based; settings: B16-F10, 72 h; method in brief: as §1
[3] = Cytotoxicity against human […] cells after 72 hrs by MTS assay; type: cell-based; method in brief: as §1

SMILES | IC50 (SK-MEL-28) [µM] | IC50 [1] [µM] | IC50 [2] [µM] | IC50 (B16-F10) [µM] | IC50 [3] [µM]
CC1=C(CO[C@@H]2O[C@H](CO)[C@@H](O)[C@H](O)[C@H]2O)C[C@H]([C@@H](C)[C@H]2CC[C@H]3[C@@H]4C[C@H](O)c5cccc(O)c5[C@H]4CC[C@]23C)OC1=O [WITHALONGOLIDESAPONIN] | > 10 | > 10 | > 10 | > 10 | > 10
CC1=C(CO)C(=O)O[C@@H]([C@@H](C)[C@H]2CC[C@H]3[C@@H]4C[C@H]5O[C@]56[C@@H](O)CCC(=O)[C@]6(C)[C@H]4CC[C@]23C)C1 | > 10 | > 10 | > 10 | > 10 | > 10
CC1=C(CO[C@@H]2O[C@H](CO)[C@@H](O)[C@H](O)[C@H]2O)C[C@H]([C@@H](C)[C@H]2CC[C@H]3[C@@H]4CC(=O)C5=C(CC[C@@H](O)C5)[C@H]4CC[C@]23C)OC1=O [WITHALONGOLIDE N] | > 10 | > 10 | > 10 | > 10 | > 10
CC1=C(CO)C(=O)O[C@@H]([C@@H](C)[C@H]2CC[C@H]3[C@@H]4C[C@H]5O[C@]56[C@@H](O)[C@@H](O)CC(=O)[C@]6(C)[C@H]4CC[C@]23C)C1 [VISCOSALACTONE B] | > 10 | > 10 | > 10 | > 10 | > 10
CC1=C(CO[C@@H]2O[C@H](CO)[C@@H](O)[C@H](O)[C@H]2O)C[C@H]([C@@H](C)[C@H]2CC[C@H]3[C@@H]4C[C@H](O)C5=C(C(=O)C[C@H](O)C5)[C@H]4CC[C@]23C)OC1=O [WITHALONGOLIDE L] | > 10 | > 10 | > 10 | > 10 | > 10
CC1=C(CO[C@@H]2O[C@H](CO)[C@@H](O)[C@H](O)[C@H]2O)C[C@H]([C@@H](C)[C@H]2CC[C@H]3[C@@H]4CC=C5C[C@@H](O)C[C@H](O)[C@]5(CO)[C@H]4CC[C@]23C)OC1=O [WITHALONGOLIDE J] | > 10 | > 10 | > 10 | > 10 | > 10
CC1=C(C)C(=O)O[C@@H]([C@@H](C)[C@H]2CC[C@H]3[C@@H]4C[C@H]5O[C@]56[C@@H](O)C=CC(=O)[C@]6(CO)[C@H]4CC[C@]23C)C1 [WITHALONGOLIDE B] | 3.9 | 1.3 | 0.17 | 0.2 | 0.4
CC1=C(CO)C(=O)O[C@@H]([C@@H](C)[C@H]2CC[C@H]3[C@@H]4C[C@H]5O[C@]56[C@@H](O)[C@@H](OS(=O)(=O)O)CC(=O)[C@]6(CO)[C@H]4CC[C@]23C)C1 [WITHALONGOLIDE G] | 4.8 | 2 | 2.3 | 1.3 | 3.3
CC(=O)OCC1=C(C)C[C@H]([C@@H](C)[C@H]2CC[C@H]3[C@@H]4C[C@H]5O[C@]56[C@@H](OC(C)=O)C=CC(=O)[C@]6(CO)[C@H]4CC[C@]23C)OC1=O | 0.81 | 2.2 | 0.14 | 0.098 | 0.41
CC1=C(CO[C@@H]2O[C@H](CO)[C@@H](O)[C@H](O)[C@H]2O)C[C@H]([C@@H](C)[C@H]2CC[C@H]3[C@@H]4CCC5=C(C(=O)C[C@H](O)C5)[C@H]4CC[C@]23C)OC1=O [WITHALONGOLIDE M] | > 10 | > 10 | > 10 | > 10 | > 10
CC(=O)OC[C@]12C(=O)C=C[C@H](O)[C@]13O[C@@H]3C[C@H]1[C@@H]3CC[C@H]([C@H](C)[C@H]4CC(C)=C(C)C(=O)O4)[C@@]3(C)CC[C@@H]12 | 0.64 | 0.49 | 0.12 | 0.19 | 0.16
CC1=C(CO)C(=O)O[C@@H]([C@@H](C)[C@H]2CC[C@H]3[C@@H]4C[C@H]5O[C@]56[C@@H](O)C=CC(=O)[C@]6(CO)[C@H]4[C@@H](O)C[C@]23C)C1 | 3 | 2.6 | 0.77 | 0.49 | 3.6
CC1=C(CO[C@@H]2O[C@H](CO)[C@@H](O[C@@H]3O[C@@H](C)[C@H](O)[C@@H](O)[C@H]3O)[C@H](O)[C@H]2O)C(=O)O[C@@H]([C@@H](C)[C@H]2CC[C@H]3[C@@H]4C[C@H]5O[C@]56[C@@H](O)C=CC(=O)[C@]6(C)[C@H]4CC[C@]23C)C1 [WITHALONGOLIDE H] | > 10 | 8.1 | 8.2 | > 10 | 8.7
CC1=C(CO)C(=O)O[C@@H]([C@@H](C)[C@H]2CC[C@H]3[C@@H]4C[C@H]5O[C@]56[C@@H](O)C=CC(=O)[C@]6(C)[C@H]4CC[C@]23C)C1 [WITHAFERIN A] | 4 | 0.8 | 2 | 0.29 | 0.2
CO[C@H]1CC(=O)[C@]2(C)[C@H]3CC[C@]4(C)[C@@H]([C@H](C)[C@H]5CC(C)=C(CO)C(=O)O5)CC[C@H]4[C@@H]3C[C@H]3O[C@]32[C@H]1O | > 10 | > 10 | > 10 | > 10 | > 10
CC1=C(CO[C@@H]2O[C@H](CO)[C@@H](O)[C@H](O)[C@H]2O)C(=O)O[C@@H]([C@@H](C)[C@H]2CC[C@H]3[C@@H]4C[C@H]5O[C@]56[C@@H](O)C=CC(=O)[C@]6(C)[C@H]4CC[C@]23C)C1 [SITOINDOSIDE IX] | 8.3 | > 10 | 4.2 | 3.7 | 5.2
CO[C@H]1CC(=O)[C@]2(CO)[C@H]3CC[C@]4(C)[C@@H]([C@H](C)[C@H]5CC(C)=C(CO)C(=O)O5)CC[C@H]4[C@@H]3C[C@H]3O[C@]32[C@H]1O [WITHALONGOLIDE D] | 9.3 | > 10 | 4.7 | 3.2 | 6.5
CC1=C(CO)C(=O)O[C@@H]([C@@H](C)[C@H]2CC[C@H]3[C@@H]4CC=C5C=CC(=O)[C@]5(C)[C@H]4CC[C@]23C)C1 [WITHALONGOLIDE F] | > 10 | > 10 | > 10 | > 10 | > 10
CC1=C(CO)C(=O)O[C@@H]([C@@H](C)[C@H]2CC[C@H]3[C@@H]4C[C@@H]5O[C@@H]6CC(=O)[C@](C)([C@H]4CC[C@]23C)[C@@]5(O)[C@H]6O)C1 | > 10 | > 10 | > 10 | > 10 | > 10
CC1=C(CO)C(=O)O[C@@H]([C@@H](C)[C@H]2CC[C@H]3[C@@H]4C[C@H]5O[C@]56[C@@H](O)[C@@H](OS(=O)(=O)O)CC(=O)[C@]6(C)[C@H]4CC[C@]23C)C1 | 5.1 | 0.27 | 0.48 | 0.18 | 1.4
CC(=O)OCC1=C(C)C[C@H]([C@@H](C)[C@H]2CC[C@H]3[C@@H]4C[C@H]5O[C@]56[C@@H](OC(C)=O)C=CC(=O)[C@]6(COC(C)=O)[C@H]4CC[C@]23C)OC1=O | 0.54 | 0.91 | 0.16 | 0.067 | 0.58
CO[C@H]1CC(=O)[C@]2(C)[C@@H]3[C@@H](C[C@H]4O[C@]42[C@H]1O)[C@@H]1CC[C@H]([C@H](C)[C@H]2CC(C)=C(CO)C(=O)O2)[C@@]1(C)C[C@@H]3O [WITHALONGOLIDE E] | > 10 | 8.3 | > 10 | 5.6 | 7.3
CC1=C(CO)C(=O)O[C@@H]([C@@H](C)[C@H]2CC[C@H]3[C@@H]4CC=C5C[C@@H](O[C@@H]6O[C@H](CO)[C@@H](O)[C@H](O)[C@H]6O)CC(=O)[C@]5(CO)[C@H]4CC[C@]23C)C1 [WITHALONGOLIDE I] | > 10 | > 10 | > 10 | > 10 | > 10
CC(=O)OC[C@]12C(=O)C=C[C@H](OC(C)=O)[C@]13O[C@@H]3C[C@H]1[C@@H]3CC[C@H]([C@H](C)[C@H]4CC(C)=C(C)C(=O)O4)[C@@]3(C)CC[C@@H]12 | 0.27 | 0.11 | 0.24 | 0.13 | 0.51
CC1=C(CO)C(=O)O[C@@H]([C@@H](C)[C@H]2CC[C@H]3[C@@H]4C[C@H]5O[C@]56[C@@H](O)C=CC(=O)[C@]6(CO)[C@H]4CC[C@]23C)C1 | 5.1 | 3.3 | 5.3 | > 10 | > 10
